{"source": "paper PMC4642222", "about": "(Biochemistry, 2015)", "key": {"MAS": {"system": "MAS", "assay": "Filamin A phosphorylation in HEK-MAS cells", "assay_type": "cell-based, human", "summary_of_the_method": "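HEK293 cells with doxycycline-inducible (100 ng/mL) myc-tagged MAS were induced 24 h with or without MAS inverse agonist (10 μM), then serum-starved 2 h with inverse agonist or H-89 (10 μM each). They were then treated 1 h with MAS agonist (10 μM) plus H-89; uninduced cells served as controls. Lysates were Western-blotted for pS2152-FLNa, FLNa and GAPDH, and pFLNa/FLNa was given as fold over uninduced. Mean ± SEM, N = 3, unpaired t test.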"}, "Filamin A (Homo sapiens)": {"target": "Filamin A (Homo sapiens) (UniProt P21333)", "sequence (P21333 2-2647)": "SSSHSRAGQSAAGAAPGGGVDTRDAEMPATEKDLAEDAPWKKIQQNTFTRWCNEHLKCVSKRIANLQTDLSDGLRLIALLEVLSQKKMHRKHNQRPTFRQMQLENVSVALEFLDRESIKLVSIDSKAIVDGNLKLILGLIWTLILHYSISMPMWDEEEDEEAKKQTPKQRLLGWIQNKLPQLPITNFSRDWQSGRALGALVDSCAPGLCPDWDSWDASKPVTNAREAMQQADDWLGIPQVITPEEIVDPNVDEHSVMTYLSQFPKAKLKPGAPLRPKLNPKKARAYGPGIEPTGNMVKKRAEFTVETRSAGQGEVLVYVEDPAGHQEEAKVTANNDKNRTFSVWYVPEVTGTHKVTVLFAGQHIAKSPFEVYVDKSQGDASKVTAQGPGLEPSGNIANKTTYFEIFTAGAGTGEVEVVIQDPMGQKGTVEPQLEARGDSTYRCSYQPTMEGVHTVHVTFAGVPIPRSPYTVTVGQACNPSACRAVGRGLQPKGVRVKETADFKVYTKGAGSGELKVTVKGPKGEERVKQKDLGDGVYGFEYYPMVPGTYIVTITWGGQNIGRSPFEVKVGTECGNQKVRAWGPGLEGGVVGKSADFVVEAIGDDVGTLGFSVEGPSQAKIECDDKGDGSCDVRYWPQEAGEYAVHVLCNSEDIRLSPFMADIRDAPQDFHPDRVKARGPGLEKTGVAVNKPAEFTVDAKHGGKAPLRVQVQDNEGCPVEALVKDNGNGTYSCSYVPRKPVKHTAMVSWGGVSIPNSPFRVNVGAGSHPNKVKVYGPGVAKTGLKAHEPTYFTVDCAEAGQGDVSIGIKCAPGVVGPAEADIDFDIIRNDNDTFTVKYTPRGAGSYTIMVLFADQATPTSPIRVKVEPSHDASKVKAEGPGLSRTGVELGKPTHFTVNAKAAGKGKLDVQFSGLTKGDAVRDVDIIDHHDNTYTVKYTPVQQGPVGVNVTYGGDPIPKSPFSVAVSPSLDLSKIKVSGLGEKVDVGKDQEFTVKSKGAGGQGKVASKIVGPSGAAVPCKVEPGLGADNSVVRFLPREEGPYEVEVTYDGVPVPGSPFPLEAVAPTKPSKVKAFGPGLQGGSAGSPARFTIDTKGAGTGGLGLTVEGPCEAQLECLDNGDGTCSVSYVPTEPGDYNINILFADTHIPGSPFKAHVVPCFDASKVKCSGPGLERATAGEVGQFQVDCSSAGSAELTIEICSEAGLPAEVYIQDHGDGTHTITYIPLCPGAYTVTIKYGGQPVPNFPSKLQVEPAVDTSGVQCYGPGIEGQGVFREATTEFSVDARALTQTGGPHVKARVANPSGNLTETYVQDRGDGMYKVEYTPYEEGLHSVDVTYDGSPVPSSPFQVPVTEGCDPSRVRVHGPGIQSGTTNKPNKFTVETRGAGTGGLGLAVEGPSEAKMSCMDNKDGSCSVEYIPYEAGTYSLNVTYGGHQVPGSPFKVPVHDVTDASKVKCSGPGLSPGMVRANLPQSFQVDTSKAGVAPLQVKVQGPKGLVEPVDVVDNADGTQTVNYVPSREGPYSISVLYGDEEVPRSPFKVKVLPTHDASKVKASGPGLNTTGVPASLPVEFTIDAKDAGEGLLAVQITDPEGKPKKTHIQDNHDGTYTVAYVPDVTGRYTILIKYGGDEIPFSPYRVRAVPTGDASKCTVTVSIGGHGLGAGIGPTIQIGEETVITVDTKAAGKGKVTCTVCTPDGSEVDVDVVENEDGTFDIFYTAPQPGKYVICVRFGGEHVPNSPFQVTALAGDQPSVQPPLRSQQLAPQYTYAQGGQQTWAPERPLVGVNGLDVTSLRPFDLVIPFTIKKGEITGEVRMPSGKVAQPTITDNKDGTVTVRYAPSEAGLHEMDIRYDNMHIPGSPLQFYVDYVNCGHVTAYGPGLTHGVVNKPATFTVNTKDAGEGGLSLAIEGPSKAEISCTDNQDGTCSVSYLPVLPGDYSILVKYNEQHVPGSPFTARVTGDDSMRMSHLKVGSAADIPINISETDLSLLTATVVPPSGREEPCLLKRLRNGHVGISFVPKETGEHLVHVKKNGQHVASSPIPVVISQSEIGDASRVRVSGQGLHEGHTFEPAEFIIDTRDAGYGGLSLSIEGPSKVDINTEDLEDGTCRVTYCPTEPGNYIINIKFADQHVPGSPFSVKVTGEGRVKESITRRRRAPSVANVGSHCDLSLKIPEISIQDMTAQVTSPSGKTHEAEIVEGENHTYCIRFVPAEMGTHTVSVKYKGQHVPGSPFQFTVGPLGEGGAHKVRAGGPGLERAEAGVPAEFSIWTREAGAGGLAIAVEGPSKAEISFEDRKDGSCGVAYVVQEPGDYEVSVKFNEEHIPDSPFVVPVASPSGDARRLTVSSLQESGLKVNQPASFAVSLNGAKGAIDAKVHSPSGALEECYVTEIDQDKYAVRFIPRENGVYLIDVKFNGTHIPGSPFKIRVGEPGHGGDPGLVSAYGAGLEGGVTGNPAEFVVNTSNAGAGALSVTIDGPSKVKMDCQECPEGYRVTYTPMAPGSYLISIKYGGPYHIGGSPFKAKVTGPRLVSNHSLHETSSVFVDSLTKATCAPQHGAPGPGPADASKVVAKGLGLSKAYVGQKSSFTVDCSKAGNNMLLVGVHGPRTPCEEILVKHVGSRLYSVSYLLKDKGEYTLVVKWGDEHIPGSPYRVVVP", "details": "cited from earlier work"}, "[1]": {"assay": "Peptide solubility in ITC buffer", "assay_type": "physicochemical", "details": "25 mM sodium phosphate (pH 6.4), 5 mM NaCl, 1 mM DTT"}, "FLNa Ig21 [2]": {"target": "T1, FLNa Ig21 (Homo sapiens, UniProt P21333)", "T1 sequence (P21333 2236-2329 limits assumed)": "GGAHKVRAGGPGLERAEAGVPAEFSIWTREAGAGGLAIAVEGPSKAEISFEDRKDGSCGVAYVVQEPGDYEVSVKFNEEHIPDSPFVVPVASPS", "assay": "15N HSQC NMR binding to FLNa Ig21", "details": "15N-labeled Ig21, Bruker Avance 600 MHz, 30 °C; D3R peptide at 2-fold excess"}, "FLNa Ig21 [3]": {"target": "T1, FLNa Ig21", "assay": "Isothermal titration calorimetry", "assay_type": "binding", "details": "FLNa Ig21, 25 mM sodium phosphate (pH 6.4), 30 °C"}, "FLNa Ig19": {"system": "FLNa Ig19", "assay": "15N HSQC NMR binding to FLNa Ig19", "parameters": "species or system human", "details": "15N-labeled Ig19, Bruker Avance 600 MHz, 30 °C; 2-fold excess of peptide"}, "AT1R": {"system": "AT1R", "assay": "Filamin A phosphorylation in HEK-AT1R cells", "assay_type": "cell-based, rat", "details": "serum starved 2 h, AngII 1 μM for 1 h, mean of N = 2", "summary_of_the_method": "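HEK293 cells stably expressing HA-tagged rat AT1R were grown to 80–90% confluency and serum-starved 2 h. They were pretreated 30 min with vehicle or candesartan (10 μM), then given vehicle or AngII (1 μM) for 1 h. About 25 μg of M-PER lysate (protease and phosphatase inhibitors) was run on 4–12% SDS-PAGE. Blots were probed for pS2152-FLNa, FLNa and GAPDH by near-IR fluorescence. pFLNa/FLNa was expressed as fold over untreated; mean ± SEM, N = 2, unpaired t test.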"}, "FLNa": {"system": "FLNa", "details": "cited from earlier work"}, "[4]": {"target": "Filamin A Ig21 (Homo sapiens) (UniProt P21333)", "details": "cited from earlier work"}, "[5]": {"target": "Human Filamin A immunoglobulin domain Ig21 (human)", "assay": "ITC"}}, "note": "Entries after “also recorded” stand apart in the source; their conditions may differ. Where no end group is shown, it is not given here.", "data": [{"molecule": "C=CCCN1CCC2(CC1)CN(C(=O)c1c(F)cccc1F)c1ccc(Cl)cc12", "note": "[AR-inverse agonist]", "values": [{"measurement": "FLNa phosphorylation induced by constitutive activity of MAS", "setting": "MAS; 10 μM AR-inverse agonist during induction (24 h) and serum starvation (2 h), N = 3", "value": "abolished constitutive FLNa phosphorylation"}]}, {"molecule": "O=S(=O)(NCCNC/C=C/c1ccc(Br)cc1)c1cccc2cnccc12", "note": "[H-89]", "values": [{"measurement": "inhibition of the increase in pFLNa in MAS-expressing cells", "setting": "MAS; H-89 10 μM, Discussion statement", "value": 60, "unit": "%"}]}, {"molecule": "GPIbα (from UniProt P07359)", "values": [{"measurement": "Kd", "setting": "Filamin A (Homo sapiens)", "value": 0.1, "unit": "µM"}]}, {"molecule": "KGHTFRSSLSVRLLKFSR [α1D-AR]", "values": [{"measurement": "solubility of peptide (in words)", "setting": "[1]", "value": "limited"}]}, {"molecule": "VRKLSNGRLSTSLKLGPLQPRGV [D3R]", "values": [{"measurement": "HSQC spectral changes / binding to FLNa Ig21", "setting": "FLNa Ig21 [2]", "value": "binds FLNa Ig19 and Ig21"}, {"measurement": "affinity for Ig21 by ITC (in words)", "setting": "FLNa Ig21 [3]", "value": "could not be assessed accurately by ITC because of its lower affinity; also recorded: binds with a lower affinity"}, {"measurement": "HSQC spectral changes / binding to FLNa Ig19", "setting": "FLNa Ig19", "value": "binds FLNa Ig19 and Ig21"}]}, {"molecule": "angiotensin II (DRVYIHPF; Angiotensin-2; UniProt P01019 25-32, looked up) [AngII]", "values": [{"measurement": "filamin phosphorylation, increase (pFLNa/FLNa)", "setting": "AT1R", "value": 5, "unit": "fold"}]}, {"molecule": "lysophosphatidic acid", "values": [{"measurement": "level of FLNa phosphorylation", "setting": "FLNa", "value": "increase the level of FLNa phosphorylation"}]}, {"molecule": "β7 integrin C-terminal peptide Ct (from UniProt P26010)", "values": [{"measurement": "Kd", "setting": "[4]", "value": 40, "unit": "µM"}]}, {"molecule": "KGHTFRSSLSVRLLKFSR", "note": "[α1D-adrenoreceptor (α1D-AR) filamin binding motif (FBM) peptide]", "values": [{"measurement": "Kd", "setting": "[5]", "value": 0.8, "unit": "µM"}]}, {"molecule": "KKKRFKESLKVVLTRAFK", "note": "[MAS filamin binding motif (FBM) peptide]", "values": [{"measurement": "Kd", "setting": "[5]", "value": 0.3, "unit": "µM"}]}, {"molecule": "LGKKFKRYFLQLLKYIPPKA", "note": "[AT1R filamin binding motif (FBM) peptide]", "values": [{"measurement": "Kd", "setting": "[5]", "value": 0.8, "unit": "µM"}]}]}
